Screening data (PubChem)
Compounds with a hit are over-represented: about 2.5% of the library has one in this group of screens.
MEKK2 mut-MEK5: signal of MEK5 binding to mutant human MEKK2 PB1 domain. actives 0.35% (n = 290,000). percent response, % at 10 µM. bead flow cytometry, Alexa488-MEK5 binding to MEKK2 mutant. AID 1530; in the data active = percent response above about 24%, passing the limit was not always enough
Efflux pump mplx: blocks antifungal efflux pumps in multiplex yeast assay. S. cerevisiae Candida pump triplex, Nile Red efflux. inhibition, % at 10 µM. actives 0.44% (n = 330,000);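 active = plate passing quality check with inhibition over a set limit, or well fluorescence over plate mean plus 4 SD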;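 also: Nile Red retained in pooled yeast measured as flow cytometry median fluorescence; 0% = buffer negative control and 100% = Enniatin B positive control; higher means more Nile Red kept so more efflux inhibition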
ABCB1 inh: human ABCB1 inhibition, ABCG2 as counter-screen; P08183; CCRF-Adr cells, JC-1 efflux, flow cytometry; actives 0.067% (n = 190,000); AID 1326; inhibition, % at 6.6 µM; in the data active = inhibition above about 40%;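 also: 0% = vehicle and 100% = reference inhibitor; higher value means more JC-1 retained so stronger ABCB1 efflux block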
ABCG2 block: blocks JC-1 efflux by human ABCG2 transporter; AID 1325; actives 0.1% (n = 190,000); inhibition, % at 6.6 µM; IgMXP3 cells, flow cytometry;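 active = inhibition above 80%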;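 also: 0% = DMSO and 100% = nicardipine control wells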
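Test system: IgMXP3 (ABCG2) plus far-red-tagged CCRF-Adr (ABCB1) cells. Reagent: JC-1 dye as substrate. Timing: 10 min exposure at 25 °C with rotation, no wash. Measured by: flow cytometric JC-1 green MFI at 530 nm. Read-out: percent efflux inhibition, scaled nicardipine 100% to DMSO 0%. Control set: nicardipine and DMSO wells.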
MEKK2wt PB1 HTS: raises or lowers MEK5 binding to wildtype human MEKK2 PB1 domain | Q9Y2U5 | bead flow cytometry, Alexa488-MEK5 binding to MEKK2 WT; actives lie on both sides | binding response (% of control), % at 10 µM | actives 1.1% (n = 290,000); in the data active = binding response below about 67% or above about 130%
MEKK3 PB1 HTS: MEKK3-MEK5 PB1 interaction, increase or decrease; Q99759; bead-based flow cytometry, Alexa488-MEK5 binding to MEKK3; actives lie on both sides; 0 = blocked by unlabeled MEK5, 100 = vehicle; binding response (% of control), % at 10 µM; actives 1.4% (n = 290,000);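 active = binding response more than 3 SD above or below the average of its plate-row segment, actives on both sides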;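 also: Alexa488 bead fluorescence after subtracting the streptavidin-only scavenger bead signal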
Target sequence (Q99759 whole entry, looked up): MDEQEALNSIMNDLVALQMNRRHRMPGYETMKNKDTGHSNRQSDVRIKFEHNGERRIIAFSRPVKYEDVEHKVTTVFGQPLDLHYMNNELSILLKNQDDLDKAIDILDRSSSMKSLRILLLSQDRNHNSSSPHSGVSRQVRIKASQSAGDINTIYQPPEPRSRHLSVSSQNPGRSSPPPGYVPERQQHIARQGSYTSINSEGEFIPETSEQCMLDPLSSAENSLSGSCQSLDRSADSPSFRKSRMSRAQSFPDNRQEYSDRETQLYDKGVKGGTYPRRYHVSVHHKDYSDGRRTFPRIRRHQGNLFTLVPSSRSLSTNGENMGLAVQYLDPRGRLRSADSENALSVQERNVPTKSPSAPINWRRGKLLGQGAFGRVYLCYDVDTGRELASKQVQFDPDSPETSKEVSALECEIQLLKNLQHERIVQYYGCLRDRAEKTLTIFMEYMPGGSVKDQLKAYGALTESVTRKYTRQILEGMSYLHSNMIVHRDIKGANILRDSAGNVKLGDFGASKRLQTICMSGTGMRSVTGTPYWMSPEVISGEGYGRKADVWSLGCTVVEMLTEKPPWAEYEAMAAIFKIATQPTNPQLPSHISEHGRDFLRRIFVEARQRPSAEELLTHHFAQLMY
MEKK2wt confirm: raises or lowers MEK5 binding to wildtype human MEKK2, retest; shares compounds with MEKK3 PB1 HTS; bead flow cytometry, Alexa488-MEK5 binding to MEKK2 WT; actives lie on both sides; binding response (% of control), % at 10 µM; actives 2.4% (n = 5,900); AID 1892; in the data active = binding response below about 16% or above about 210%; inactive = in between
MEKK2mut confirm: signal of MEK5 binding to mutant human MEKK2, retest; shares compounds with MEKK3 PB1 HTS; bead flow cytometry, Alexa488-MEK5 binding to MEKK2 mutant; percent response, % at 10 µM; actives 2% (n = 5,900); in the data active = percent response mostly above about 71%, no sharp cut-off; inactive = mostly below about 38%;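 also: higher means compound restores mutant binding toward wildtype level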
MEKK3 confirm: confirmation of inhibitors of MEK5 binding to human MEKK3 | shares compounds with MEKK3 PB1 HTS | bead flow cytometry, Alexa488-MEK5 binding to MEKK3; stronger effect = lower value | binding response (% of control), % at 10 µM | actives 1.8% (n = 5,900) | AID 1894;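 active = binding response below 72% of control, or above a set upper limit, though filed actives all read lower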;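 also: 100% = DMSO only wells and 0% = binding blocked by excess unlabeled MEK5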
* marks the source's active call; other numbers are inactive results; . = not tested or not shown; ! = a repeat was not active; [ ] = dose if it differs, or a comment.

SMILES	MEKK2 mut-MEK5	Efflux pump mplx	ABCB1 inh	ABCG2 block	MEKK2wt PB1 HTS	MEKK3 PB1 HTS	MEKK2wt confirm	MEKK2mut confirm	MEKK3 confirm
CCCCN(C)CC(O)Cn1cc(/C=C/C(=O)c2ccc(C)cc2)c2ccccc21 (centres undefined)	54*	0	.	.	186*	107	189	55	107
c1ccc2[nH]c(-c3ccncc3)nc2c1	-13	0	0	4	46*![inhibitor]	42*![inhibitor]	106	12	108
CCCCCOc1ccc(/C(C)=N/NC2=NCCN2)cc1	20	0	.	.	148*	106	129	10	93
C[n+]1c2n(c3ccccc31)N=C(c1ccc(-c3ccccc3)cc1)CS2	6	0	0	-1	159*	112	120	-22	89
CC1(OC(=O)C2CCCC2)C(=O)C=C2C=C(c3ccsc3)N(C3CCCCC3)C=C2C1=O (centres undefined)	-7	0	.	.	92	80*[inhibitor]	90	-7	94
COC(=O)c1cn(-c2nc(C)c3c(n2)CCC3)nn1	-7	0	0	5	77	67	.	.	.
COc1cc(/C=N/NC(=O)C2c3ccccc3Oc3ccccc32)ccc1O	14	0	0	0	125	122*	104	0	107
CCOc1ccc(CCNC(=O)c2cc([N+](=O)[O-])ccc2N2CCOCC2)cc1OCC	-2	0	.	.	96	97	.	.	.
C/C(=N\Nc1nc2ccccc2[nH]1)c1cc2ccccc2o1	6	5	0	0	140*	137*	127	10	99
CCCn1nc(C(=O)OCC(=O)Nc2ccc(C)cc2)c2ccccc2c1=O	.	0	.	.	.	.	.	.	.
Cn1nc(C(=O)OCC(=O)Nc2cccc(S(=O)(=O)N3CCCC3)c2)c2ccccc2c1=O	-1	0	.	.	97	97	.	.	.
O=C(O)C1C2CCC(C2)C1C(=O)NCCc1ccccc1 (centres undefined)	-1	0	.	.	104	102	.	.	.
COCCn1c(=O)c2c(nc3n2CCCN3CCc2ccc(OC)c(OC)c2)n(C)c1=O	11	0	.	.	107	104	.	.	.
CNC[C@H](CC1CCCCC1)NC[C@H](CO)NCC1(c2ccccc2)CC1	-1	0	.	.	114	103	.	.	.
Cc1cc(NCCCn2ccnc2)n2ncc(-c3ccc(Cl)cc3)c2n1	-1	0	2	9	121	94	.	.	.
CCOc1cc(CNCCO)cc(Br)c1OCc1ccccc1Cl	12	0	1	3	142*	102	148	33	104
COc1ccc([N+](=O)[O-])cc1N(CC(=O)NC1CCCCC1)S(C)(=O)=O	3	0	0	1	108	102	.	.	.
CCN1CCN(c2cc(C)c3cc(NC(=S)N4CCN(c5ccccc5F)CC4)ccc3n2)CC1	18	0	1	7	148*	113	149	32	108
CCCCOC(=O)c1ccccc1N1C(=O)C2C3CCC(C3)C2C1=O (centres undefined)	-2	0	1	1	99	96	.	.	.
Cc1cc[n+](C(C)C(=O)c2ccc(-c3ccccc3)cc2)cc1 (centres undefined)	29	0	0	1	152*	106	101	-2	97
O=C(/C=C/c1ccco1)N(Cc1ccc(F)cc1)C1CCS(=O)(=O)C1 (centres undefined)	-17	0	.	.	63*[inhibitor]	59*[inhibitor]	97	-1	98
C=CCNC(=S)Nc1ccccc1	-13	0	0	0	77	79*[inhibitor]	99	-6	98
CC(=O)N1CCN(c2ccc(Nc3ncnc4c3oc3ccccc34)cc2)CC1	-12	0	1	0	89	81*[inhibitor]	106	8	101
O=C(O)c1cccc(NC(=S)N/N=C/c2ccccn2)c1	6	0	0	1	128	159*	107	2	104
O=C(CNCCC1=CCCCC1)Nc1ccc(N2CCCCCC2)cc1	29	0	1	5	188*	105	194	56	112
SMILES	MEKK2 mut-MEK5	Efflux pump mplx	ABCB1 inh	ABCG2 block	MEKK2wt PB1 HTS	MEKK3 PB1 HTS	MEKK2wt confirm	MEKK2mut confirm	MEKK3 confirm
COc1cccc(C2=NO[C@@H]3C(=O)N(Cc4ccccc4)C(=O)[C@H]23)c1OC	7	0	2	5	116	128*	96	-4	98
Cc1ccc(-c2cc3cccc[n+]3cc2-c2ccc(C)cc2)cc1	-1	0	-1	-2	101	99	.	.	.
O=C(c1ccc(-n2cccc2)cc1)N1CCN(Cc2ccccc2)CC1	-9	0	1	5	88	89	.	.	.
CC(=O)Nc1ccccc1C(=O)C(=O)Nc1cccc(C(=O)NCc2ccc(C)cc2)c1	1	0	1	33	108	134*	96	-2	100
Cn1cc(CN(CCCN2CCOCC2)C(=S)Nc2cccc(Cl)c2)c2ccccc21	-2	-1	7	1	99	94	.	.	.
Cc1ccc(C(=O)N/C(=C\c2ccc(-c3ccc(Br)cc3)o2)C(=O)NCCCN(C)C)cc1	37	0	0	1	187*	106	181	38	104
CC(=O)Nc1cccc(NS(=O)(=O)c2cc3c4c(c2)CCN4C(=O)CC3)c1	.	0	.	.	.	.	.	.	.
O=C(C1CCCN(Cc2cccs2)C1)N1CCCCCC1 (centres undefined)	13	0	1	12	115	111	.	.	.
COc1ccc(NC(=O)CSc2ccc3nnc(CCNC(=O)c4ccccc4)n3n2)cc1OC	-3	0	.	.	100	99	.	.	.
O=C(NCCCN1CCOCC1)C1CC(=O)N(CCc2ccccc2)C1 (centres undefined)	2	0	0	0	103	100	.	.	.
O=C(COC(=O)c1cccnc1Cl)c1ccccc1	2	0	0	0	98	98	.	.	.
O=C(NC(=S)NCCC1=CCCCC1)c1cncc(Br)c1	0	0	0	-1	106	152*	99	1	104
